# Source: PubChem (several laboratories)
# Rin1 Abl inh: inhibitors of human Rin1-Abl protein interaction; P00519+Q13671; TR-FRET Rin1/Abl binding, biochemical; inhibition, % at 7.35 µM; 0.4% of 360,000 active; AID 588664; in the data active = inhibition above about 5%, passing the limit was not always enough
# UBC13 inh: inhibitors of human UBC13 polyubiquitin chain formation. inhibition, % at 20 µM. P61088. TR-FRET. AID 485273. 0.47% of 330,000 active; in the data active = inhibition above about 45%, passing the limit was not always enough
# UBC9 SUMO inh: blocks human SUMOylation mediated by UBC9 | inhibition, % at 35 µM | AID 2006 | HTRF SUMOylation assay, SAE1/SAE2 + UBC9, in vitro | 0.36% of 290,000 active; in the data active = inhibition above about 50%, passing the limit was not always enough
# ALR H2O2 inh: inhibitors of human sulfhydryl oxidase ALR | 3.8% of 290,000 active | inhibition, % (no concentration beside the values) | purified ALR, DTT oxidation, H2O2 HRP-luminol luminescence | AID 485317;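 active = mean replicate inhibition above about 79%, with every replicate also reaching it, limit read from the data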
# RBBP9 inh: human RBBP9 hydrolase inhibition. AID 1515. inhibition, % at 7.94 µM. 0.2% of 220,000 active. O75884. recombinant RBBP9, FP-Rh probe fluorescence polarization;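 active = inhibition above the campaign mean of all tested compounds plus 3 SD, cut at about 14% in these data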;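 also: plate controls were DMSO wells with RBBP9 for no effect and wells lacking RBBP9 protein for full effect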
#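 Test system: recombinant human RBBP9. Quantity: 2.5 µM RBBP9 dispensing solution, before mixing. Detection: FP readout at 525/598 nm. Reagent: Serine-hydrolase probe FP-Rh, 375 nM pre-mixing. Measure: % inhibition. Control set: DMSO-treated enzyme wells and wells lacking RBBP9. Buffer or medium: Tris-NaCl-Pluronic buffer, pH 8.0. Times: preincubation 30 min plus labeling 45 min at 25 °C.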
# PREPL inh: human PREPL enzyme inhibition. Q4J6C6. recombinant PREPL, fluorescence polarization activity-based probe. inhibition, % at 5.96 µM. 0.68% of 320,000 active. AID 2751; in the data active = inhibition above about 43%;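 also: 0% = enzyme with DMSO and 100% = wells lacking enzyme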
# Target sequence (Q4J6C6 whole entry, looked up): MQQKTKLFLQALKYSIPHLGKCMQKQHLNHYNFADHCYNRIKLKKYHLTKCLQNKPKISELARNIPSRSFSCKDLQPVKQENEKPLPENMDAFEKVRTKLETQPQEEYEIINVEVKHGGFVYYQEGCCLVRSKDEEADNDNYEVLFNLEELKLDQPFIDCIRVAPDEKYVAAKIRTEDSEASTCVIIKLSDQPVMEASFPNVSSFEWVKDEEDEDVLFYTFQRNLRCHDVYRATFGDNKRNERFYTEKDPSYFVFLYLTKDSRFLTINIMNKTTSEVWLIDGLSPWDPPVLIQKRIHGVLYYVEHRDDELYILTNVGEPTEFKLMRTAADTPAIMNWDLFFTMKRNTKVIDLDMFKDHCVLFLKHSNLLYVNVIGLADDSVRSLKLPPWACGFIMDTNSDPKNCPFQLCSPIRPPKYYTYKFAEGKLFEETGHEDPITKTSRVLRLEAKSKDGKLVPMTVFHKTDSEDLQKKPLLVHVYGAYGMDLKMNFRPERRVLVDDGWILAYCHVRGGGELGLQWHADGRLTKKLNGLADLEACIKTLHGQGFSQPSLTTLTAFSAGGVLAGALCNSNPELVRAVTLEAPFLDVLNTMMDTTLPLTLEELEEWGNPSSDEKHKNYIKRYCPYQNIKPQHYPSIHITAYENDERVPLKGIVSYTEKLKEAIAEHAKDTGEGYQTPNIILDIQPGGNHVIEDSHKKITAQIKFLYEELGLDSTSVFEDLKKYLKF
# * hit, by the source's call; x = not tested or not shown. Sampled rows, rich in hits. Any-hit rate of the full collection: about 4.3%.
SMILES,Rin1 Abl inh,UBC13 inh,UBC9 SUMO inh,ALR H2O2 inh,RBBP9 inh,PREPL inh
CC1=CC2=NC(=O)/C(=C/c3cccn3Cc3ccccc3)C(=N)N2O1,-1,-3,1,x,-5,-40
CC(C)Cn1c(NCCO)nc2ccccc21,-2,4,13,24,-7,2
COc1ccc(N2CCN(Cc3nc4ccccc4n3C)CC2)cc1,-1,-4,20,89*,-10,13
COc1ccc(CSc2nc(O)cc(=O)n2CC(C)C)cc1F,1,-15,15,99*,x,-8
CCC1C(=O)N=C(SCC(=O)Nc2cccc3ccccc23)NC1=O (centres undefined),-7,0,-7,99*,-2,3
CC(C)N(CCC(=O)c1ccc2ccccc2c1)Cc1ccccc1,-1,13,x,97*,x,-19
CC(=O)Nc1ccc(N=Cc2ccc[nH]2)cc1,6,-16,4,98*,-8,11
CN(C)c1ccc(/C=C/CNC[C@H]2O[C@@H](n3ccc(N)nc3=O)[C@H](O)[C@@H]2O)cc1,-1,x,x,x,x,x
Cc1n[nH]c2ccc([N+](=O)[O-])cc2c1=O,-7,x,x,x,x,x
O=C(NNC(=S)NC(=O)c1ccc(Br)cc1)c1ccc([N+](=O)[O-])cc1,-1,-22,-94,100*,x,11
CC(C)Cc1ccc(C(C)CC2=CCC(CN(C)C)C2=O)cc1 (centres undefined),5,x,x,x,x,x
Cc1cccc(Nc2n[nH]c(=S)s2)c1C,-5,-2,7,99*,-1,-6
COc1ccc(-c2ccc(CCC(=O)O)n2NC(N)=O)cc1,-2,-4,-7,31,10,-2
CC(=O)Nc1oc(-c2cccc3ccccc23)nc1C#N,-2,6,x,-1,x,0
COC(=O)CCc1ccc(O)cc1,1,4,14,14,x,1
O=C(CNS(=O)(=O)c1ccccc1)N/N=C/c1ccc(O)cc1,0,10,-1,99*,0,1
O=C(CNC(=O)c1ccco1)OCc1cccc(Cl)c1,-1,-1,8,-3,1,2
O=C(CC1CC1)Nc1ccc2c(c1)[C@@H]1C[C@H](CC(=O)NC3CCCC3)O[C@@H](CO)[C@@H]1O2,-1,x,x,x,x,x
O=C(O)c1cc(NS(=O)(=O)c2cccc3ccccc23)ccc1O,0,-4,8,2,0,19
CCC(C(=O)Nc1ccc(C)cc1)c1ccccc1 (centres undefined),3,-4,1,-7,-9,14
CN(C)CCCN(C(=O)c1cc2cc([N+](=O)[O-])ccc2s1)c1nc2cc3c(cc2s1)OCCO3,-3,73*,x,-4,x,29
COc1ccc(N2CCN(C(=O)CCc3c[nH]c4ccccc34)CC2)cc1,4,10,11,59,-3,15
COc1ccc(-n2cc(-c3ccc(Cl)cc3)[nH]c2=S)cc1,-7,3,-1,-1,-4,10
S=c1[nH]nc(-c2ccc3ccccc3n2)o1,-9,-6,11,91*,-11,-8
CC(C)=NNc1nc(-c2ccccc2)cs1,-2,0,9,97*,-6,9
SMILES,Rin1 Abl inh,UBC13 inh,UBC9 SUMO inh,ALR H2O2 inh,RBBP9 inh,PREPL inh
Cc1nc(N/N=C/c2ccccn2)sc1C,x,x,-18,97*,-6,8
COc1ccccc1NC(=O)c1cc(=O)[nH]c2ccccc12,5,-16,13,99*,x,8
COc1ccc(N/N=C(/C(C)=O)N2CCCc3ccccc32)cc1,3,-10,2,96*,1,9
C(=Nc1ccc(N2CCOCC2)cc1)c1c[nH]c2ccccc12,-4,6,16,99*,-12,22
O=C(CN1CCN(S(=O)(=O)c2ccc3ccccc3c2)CC1)Nc1ccc(N2CCOCC2)cc1,1,-9,-2,x,0,18
CC1CCc2c(nc3ncnn3c2N2CCN(c3ccccc3)CC2)C1 (centres undefined),-2,1,18,99*,-6,37
CCOc1ccc(C(=O)NNC2CC(=O)N(CCc3ccccc3)C2=O)cc1OC (centres undefined),-1,-12,6,-4,-11,-5
